According to ChEMBL document CHEMBL1955761, “Privileged scaffolds or promiscuous binders: a comparative study on rhodanines and related heterocycles in medicinal chemistry” (J Med Chem, 2012):
Activity calls are given as the source filed them.

Columns and labels:
Dengue virus = experiment: Inhibition of Dengue virus NS2B-NS3 protease using Abz-NleKRRS-3-(NO2)Y as substrate at 50 uM preincubated for 15 mins measured every sec for 15 mins by fluorimetric analysis
Escherichia coli [1] = experiment: Inhibition of Escherichia coli MurA using PEP as substrate assessed as inorganic phosphate release at 25 uM preincubated for 10 mins measured after 60 mins […]
Escherichia coli [2] = experiment: Inhibition of Escherichia coli MetAP at 10 uM after 15 mins by fluorescence analysis
Prothrombin (Bos taurus) = Prothrombin (Bos taurus) (UniProt P00735); experiment: Inhibition of bovine plasma thrombin using Boc-Val-Pro-Arg-AMC as substrate at 25 uM preincubated for 15 mins measured after 10 mins by fluorimetric assay
Outline: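 Purchased bovine plasma thrombin at 10 nM final, preincubated 15 min with 25 μM inhibitor; reaction started with 50 μM substrate. Buffer 50 mM Tris-HCl pH 7.5, 150 mM NaCl, 0.05% Tween 20. Triplicate, averaged.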

SMILES | inhibition (Dengue virus) | inhibition (Escherichia coli [1]) | inhibition (Escherichia coli [2]) | inhibition (Prothrombin (Bos taurus))
O=C1NC(=O)/C(=C/c2ccccc2)S1 | 25% | inactive | inactive | 15%
COc1cccc(/C=C2\NC(=O)NC2=O)c1 | 18% | inactive | inactive | inactive
O=C1NC(=S)NC1Cc1cccs1 (centres undefined) | inactive | inactive | inactive | inactive
O=C1NC(=S)S/C1=C\c1sccc1Br | 60% | 20% | inactive | 24%
CCC/C=C/C1SC(=S)NC1=O (centres undefined) | 23% | 88% | inactive | 11%
O=C1NC(=S)S/C1=C\c1cccc(O)c1 | 29% | 58% | 12% | 15%
O=C1NC(=O)/C(=C/c2sccc2Cl)S1 | 23% | 12% | inactive | 11%
O=C1NC(=S)N/C1=C\c1c(F)c(F)c(F)c(F)c1F | 24% | 17% | 13% | 29%
O=C1NC(=S)S/C1=C\c1ccc2ccccc2c1 | 56% | 15% | 14% | 28%
O=C1NC(=S)N/C1=C\c1ccc(O)c(O)c1 | 36% | 46% | 86% | 23%
COc1ccccc1/C=C1\SC(=O)NC1=O | 17% | 25% | 10% | 11%
O=C1NC(=S)N/C1=C\c1cccs1 | 48% | inactive | inactive | 16%
O=C1NC(=S)N/C1=C\c1c[nH]c2ccccc12 | 55% | 77% | inactive | 22%
CC(C)C[C@@H]1NC(=S)NC1=O | inactive | 20% | inactive | inactive
C/C(=C1/NC(=S)NC1=O)c1cccs1 | 43% | 50% | 42% | 20%
O=C1NC(=S)N/C1=C\c1cccc(O)c1 | 28% | 21% | 15% | 12%
C/C(=C1/SC(=S)NC1=O)c1ccc2ccccc2c1 | 42% | inactive | inactive | 23%
O=C1NC(=S)N/C1=C\C=C\c1ccco1 | 37% | 69% | 23% | 38%
O=C1NC(=S)N/C1=C1/CCOc2ccccc21 | 43% | 43% | 28% | 18%
O=C1NC(=O)/C(=C/c2c(F)c(F)c(F)c(F)c2F)N1 | 14% | 18% | inactive | 18%

SMILES | inhibition (Dengue virus) | inhibition (Escherichia coli [1]) | inhibition (Escherichia coli [2]) | inhibition (Prothrombin (Bos taurus))
CC(=O)N1C(=S)NC(=O)[C@@H]1CCC(N)=O | inactive | inactive | 13% | inactive
COc1cccc(/C=C2\NC(=S)NC2=O)c1 | 28% | 10% | 18% | 15%
O=C1NC(=S)S/C1=C\c1c(F)c(F)c(F)c(F)c1F | 27% | inactive | inactive | 25%
O=C1NC(=O)/C(=C/c2cccs2)N1 | 16% | inactive | inactive | 22%
O=C1NC(=S)S/C1=C\c1cnc[nH]1 | 53% | 18% | 18% | 31%
C/C(=C1/NC(=S)NC1=O)c1ccc2ccccc2c1 | 33% | inactive | 15% | 10%
CC(=O)N1C(=S)NC(=O)[C@@H]1Cc1ccc(O)cc1 | inactive | inactive | inactive | inactive
COc1ccc(/C=C2\SC(=O)NC2=O)cc1OC | 16% | inactive | 13% | 23%
COc1ccc(/C=C2\SC(=O)NC2=O)cc1 | 19% | 84% | 11% | 32%
O=C1NC(=S)S/C1=C\c1ccco1 | 52% | 17% | inactive | 25%
C/C(=C1/SC(=S)NC1=O)c1cccs1 | 45% | 11% | inactive | 17%
Cc1ccc(/C=C2\NC(=S)NC2=O)cc1 | 31% | inactive | 15% | 14%
CN(C)c1ccc(/C=C2\NC(=O)NC2=O)cc1 | 29% | inactive | inactive | 16%
O=C1NC(=O)/C(=C/c2ccc(Cl)cc2Cl)N1 | 15% | inactive | inactive | inactive
O=C1NC(=O)/C(=C/c2ccco2)N1 | 25% | 10% | inactive | 23%
CN(C)c1ccc(/C=C2\SC(=O)NC2=O)cc1 | 20% | inactive | 13% | 11%
COc1cc(/C=C2\NC(=S)NC2=O)ccc1O | 38% | 72% | 26% | 23%
N#Cc1ccc(/C=C2\NC(=S)NC2=O)cc1 | 37% | inactive | inactive | 11%
O=C1NC(=O)/C(=C/c2c[nH]c3ccccc23)N1 | 36% | inactive | inactive | 15%
O=C1NC(=S)N/C1=C\c1sccc1Br | 44% | 31% | inactive | 11%

SMILES | inhibition (Dengue virus) | inhibition (Escherichia coli [1]) | inhibition (Escherichia coli [2]) | inhibition (Prothrombin (Bos taurus))
O=C1NC(=S)S/C1=C\c1sccc1Cl | 47% | 43% | inactive | 28%
COc1ccc(/C=C2\NC(=S)NC2=O)cc1 | 50% | inactive | inactive | 13%
O=C1NC(=O)/C(=C2\CCOc3ccccc32)S1 | 35% | inactive | 11% | inactive
O=C1CNC(=O)N1 | inactive | inactive | inactive | inactive
O=C1NC(=S)N/C1=C\c1ccc(O)cc1 | 48% | 11% | inactive | 39%
CC(=O)N1C(=S)NC(=O)[C@@H]1Cc1ccccc1 | inactive | 19% | 12% | inactive
O=C1NC(=O)/C(=C/c2ccc(O)cc2)S1 | 32% | inactive | inactive | 34%
O=C1NC(=S)NC1=C(c1ccccc1)c1ccccc1 | inactive | inactive | 24% | inactive
O=C1NC(=O)/C(=C/c2ccc(Cl)cc2Cl)S1 | 13% | inactive | inactive | 28%
O=C1NC(=O)/C(=C/c2ccccn2)S1 | 15% | inactive | 12% | 29%
CC(=O)N1C(=S)NC(=O)[C@@H]1Cc1c[nH]c2ccccc12 | inactive | inactive | inactive | inactive
C/C(=C1/SC(=S)NC1=O)c1ccc(F)cc1 | inactive | 69% | inactive | 20%
O=C1NC(=S)N/C1=C\c1ccccc1 | 35% | inactive | 12% | 17%
Cc1ccc(/C=C2\SC(=S)NC2=O)cc1 |  |  |  | 23%
C/C(=C1/SC(=O)NC1=O)c1ccc2ccccc2c1 | 30% | inactive | 12% | 20%
O=C1NC(=S)N/C1=C\c1ccc(Cl)cc1Cl | 41% | 22% | 15% | 20%
O=C1NC(=S)S/C1=C\c1ccccn1 |  |  |  | inactive
C/C(=C1/NC(=S)NC1=O)c1ccc(C2CCCCC2)cc1 | 12% | 13% | 58% | inactive
COc1cc(/C=C2\NC(=O)NC2=O)ccc1O | 13% | 17% | inactive | inactive
O=C1NC(=O)[C@H](Cc2c[nH]c3ccccc23)N1 | inactive | inactive | 19% | inactive
